# Screening data from PubChem BioAssay.
# IDH1 R132H inh: blocks human IDH1 R132H reductase activity. O75874. diaphorase/resazurin fluorescence, 60 min. inhibition, % at 10 µM. actives 0.18% (n = 70,000); in the data active means inhibition above about 34%; inconclusive means no clear call, values can overlap the other calls; inactive means below about 11%;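 further: 0% = DMSO and 100% = no enzyme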
# GASC1 inh: inhibitors of human demethylase GASC-1 KDM4C; Q9H3R0; actives 0.15% (n = 96,000); GST-KDM4C 2-372, H3K9me3 peptide, LANCE TR-FRET; inhibition, % at 12.5 µM; AID 720574;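 active means mean replicate inhibition above about 25%, with at least 55% of replicates also reaching it, limit read from the data, passing the limit was not always enough; inconclusive means only one of those two conditions met; inactive means neither condition met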
# Target sequence (Q9H3R0 2-372 limits assumed): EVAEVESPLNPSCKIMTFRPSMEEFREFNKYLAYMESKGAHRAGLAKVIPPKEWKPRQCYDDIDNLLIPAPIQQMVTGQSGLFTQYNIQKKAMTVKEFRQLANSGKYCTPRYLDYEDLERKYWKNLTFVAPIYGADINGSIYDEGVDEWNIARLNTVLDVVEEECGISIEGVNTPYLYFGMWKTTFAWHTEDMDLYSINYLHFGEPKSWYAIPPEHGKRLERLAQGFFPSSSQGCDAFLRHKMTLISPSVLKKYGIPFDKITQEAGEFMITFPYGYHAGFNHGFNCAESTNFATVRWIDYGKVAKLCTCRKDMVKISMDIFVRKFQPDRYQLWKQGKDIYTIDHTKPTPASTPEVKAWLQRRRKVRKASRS
#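 material = GST-tagged GASC-1 (JMJD2C) catalytic fragment, aa 2-372 | amount = enzyme final amount 10 nM | medium = HEPES buffer, pH 7.5, plus ascorbate | also added = H3K9me3 peptide substrate, Fe(II), 2-oxoglutarate | dosing = single dose | times = 30 min demethylation and 1 h detection at room temperature | detection = LANCE TR-FRET | read-out basis = Fall in 671/618 emission ratio as inhibition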
# T cruzi growth-1: blocks T. cruzi growth in NIH3T3 culture | actives 5.9% (n = 77,000) | inhibition, % at 8.34 µM | T. cruzi beta-gal in NIH3T3, GalScreen luminescence, 90 h | AID 624255;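 active means mean inhibition above about 93%, with at least 55% of replicates each passing it, limit read from the data, passing the limit was not always enough; inconclusive means only one of those two conditions holds; inactive means neither condition holds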
# T cruzi growth-2: inhibitors of T. cruzi proliferation | shares compounds with T cruzi growth-1 | T. cruzi beta-gal in NIH3T3, GalScreen luminescence, 90 h | inhibition, % at 8.35 µM | actives 72% (n = 5,600);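 active means mean replicate inhibition above about 95% and at least 55% of replicates individually reaching it, limit read from the data; inconclusive means only one of the two criteria is met; inactive means neither criterion is met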
# T cruzi growth-3: Trypanosoma cruzi proliferation inhibition | actives 21% (n = 5,600) | AID 651740 | inhibition, % at 2.09 µM | shares compounds with T cruzi growth-1 | T. cruzi beta-gal in NIH3T3, GalScreen luminescence, 90 h;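 active means mean inhibition above about 95%, with at least 55% of replicates also reaching it, limit read from the data; inconclusive means meets just one of the two conditions; inactive means meets neither condition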;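 further: plate controls were neutral control median for no effect and positive control median for full effect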
# NIH3T3 tox: NIH/3T3 (mouse) viability loss | shares compounds with T cruzi growth-1 | NIH/3T3 viability, CellTiter-Glo ATP luminescence, 90 h | cytotoxicity (signal decrease), % at 8.35 µM | actives 14% (n = 5,600) | AID 651742;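 active means mean signal decrease across replicates above about 35% based on untreated-well scatter, with enough replicates individually passing, limit read from the data; inconclusive means no rule stated though some were filed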;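 further: 0% = median of neutral control wells and 100% = median of positive control wells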
# 3T3 cytotox 2: kills mouse NIH/3T3 fibroblasts; shares compounds with T cruzi growth-1; NIH/3T3 viability, CellTiter-Glo ATP luminescence, 90 h; inhibition, % at 24.9 µM; actives 56% (n = 5,600); AID 651744;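 active means mean loss of cell viability signal at or above a set limit, and enough replicates individually reaching it; inconclusive means meets only the mean limit or only the replicate share; inactive means meets neither condition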;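 further: 0% = median of neutral control wells and 100% = median of positive control wells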
# An asterisk follows results filed as active; ? = inconclusive; . = not tested or not shown. This is one part of a sample in which hits are shown more often than they occur.
SMILES,IDH1 R132H inh,GASC1 inh,T cruzi growth-1,T cruzi growth-2,T cruzi growth-3,NIH3T3 tox,3T3 cytotox 2
COc1cccc(-c2ccc([C@@H]3[C@H](CO)N4CCCCN(Cc5cncnc5)C[C@@H]34)cc2)c1,.,0.0,-17.9,.,.,.,.
CN(C)CC(=O)N1[C@H](CO)[C@@H](c2ccc(C#CC3CCCC3)cc2)[C@@H]1C#N,.,3.3,9.3,.,.,.,.
COc1ccc(CN(C)C[C@@H]2OCCCC[C@H](C)Oc3ccc(NC(=O)C4CCCCC4)cc3C(=O)N([C@@H](C)CO)C[C@@H]2C)cc1,4.1,-1.1,68.7,.,.,.,.
C[C@@H]1CCCCO[C@@H](CN(C)Cc2ccc(Cl)c(Cl)c2)[C@H](C)CN([C@@H](C)CO)C(=O)c2cc(NS(=O)(=O)c3cccs3)ccc2O1,.,-0.7,?,96.5*,107.9*,117.7*,103.4*
CC(C)NC(=O)N(C)C[C@H]1Oc2cc(-c3cncnc3)ccc2S(=O)(=O)N([C@H](C)CO)C[C@@H]1C,-0.6,0.3,-9.1,.,.,.,.
C[C@@H]1CCCCO[C@H](CN(C)Cc2ccncc2)[C@H](C)CN([C@H](C)CO)C(=O)c2cc(NC(=O)CCC(F)(F)F)ccc2O1,8.1,7.6,96.1*,43.8,0.2,-5.5,9.6
CC1C=NC(S(=O)(=O)N2CC[C@@H]3[C@H]2c2cc(-c4cccc(F)c4)ccc2N(C)[C@H]3CO)=N1 (some centres not stated),.,-2.0,?,104.5*,77.3,5.2,2.8
CO[C@H]1CN(C)C(=O)c2ccc(NS(=O)(=O)c3cn(C)cn3)cc2OC[C@@H](C)N(Cc2cccc(F)c2)C[C@@H]1C,-0.1,0.8,-43.2,.,.,.,.
C[C@@H]1CN([C@H](C)CO)C(=O)Cc2cc(N(C)C)ccc2O[C@H]1CN(C)Cc1ccc(Cl)c(Cl)c1,-1.7,-0.4,58.4,.,.,.,.
O=C(CSc1nc2ccccc2c(=O)[nH]1)Nc1ccc(Cl)cc1Cl,0.4,.,.,.,.,.,.
C[C@@H]1CN([C@@H](C)CO)C(=O)c2ccccc2-c2ccccc2CO[C@H]1CN(C)S(=O)(=O)c1ccc(C(F)(F)F)cc1,.,6.0,113.7*,102.6*,58.6,5.0,29.8*
Cc1cccc(-c2ccc([C@H]3[C@@H](CO)N4CCCCN(C(=O)c5ccncc5)C[C@@H]34)cc2)c1,.,-0.5,79.2,.,.,.,.
CC(C)NC(=O)N(C)C[C@H]1Oc2cc(C#Cc3cccc(F)c3)ccc2S(=O)(=O)N([C@@H](C)CO)C[C@H]1C,-0.5,-1.1,100.0,.,.,.,.
C[C@H](CO)N1C[C@H](C)[C@H](CN(C)C(=O)C2CCCCC2)Oc2cc(-c3ccncc3)ccc2S1(=O)=O,.,-1.3,68.3,.,.,.,.
CCN1[C@@H]2Cn3c(ccc(-c4ccccc4)c3=O)[C@H]1[C@@H](C(=O)Nc1ccccc1)[C@@H]2CO,.,-0.1,83.7,.,.,.,.
N#C[C@@H]1[C@@H](c2ccccc2-c2ccc(F)cc2)[C@H](CO)N1C(=O)NC1CCCCC1,.,-0.8,.,.,.,.,.
C[C@H](CO)N1C[C@H](C)[C@@H](CN(C)C(=O)Nc2ccc(C(F)(F)F)cc2)OCCCC[C@H](C)Oc2ccc(NC(=O)Cc3ccccc3)cc2C1=O,.,-1.4,127.7*,108.1*,110.3*,12.6,?
CC(C)NC(=O)Nc1ccc2c(c1)C(=O)N([C@@H](C)CO)C[C@@H](C)[C@@H](CN(C)Cc1ccccc1)OCCCC[C@H](C)O2,2.2,-0.5,102.9*,39.4,10.3,14.2,8.6
C[C@@H]1CCCCO[C@@H](CN(C)Cc2ccc(Cl)c(Cl)c2)[C@@H](C)CN([C@@H](C)CO)C(=O)c2cc(NS(=O)(=O)c3cccs3)ccc2O1,.,-0.2,?,97.0*,71.3,-56.4,51.2*
C/C=C/c1cnc2c(c1)C(=O)N([C@@H](C)CO)C[C@H](C)[C@@H](CN(C)Cc1ccc(F)cc1)O2,-0.2,7.2,37.4,.,.,.,.
C[C@@H]1CCCCO[C@H](CN(C)C(=O)Nc2ccc(C(F)(F)F)cc2)[C@H](C)CN([C@H](C)CO)C(=O)c2cc(NC(=O)Cc3ccccc3)ccc2O1,.,0.3,?,109.5*,106.6*,14.1,56.2*
COCCNC(=O)c1cc(-c2cccnc2)nc2ccc(Br)cc12,0.1,.,.,.,.,.,.
COc1ccc(S(=O)(=O)N(C)C[C@@H]2Oc3c(NC(=O)Nc4cccc5ccccc45)cccc3C(=O)N([C@@H](C)CO)C[C@@H]2C)cc1,1.1,0.0,109.0*,32.6,-16.0,-4.2,48.9*
CC(C(N)=O)N(c1ccc(Cl)cc1)S(C)(=O)=O (configuration not stated),-0.1,.,.,.,.,.,.
COc1ccc(-c2ccc([C@@H]3[C@@H](C#N)N(C(=O)C4CC4)[C@H]3CO)cc2)cc1,.,-1.0,79.6,.,.,.,.
SMILES,IDH1 R132H inh,GASC1 inh,T cruzi growth-1,T cruzi growth-2,T cruzi growth-3,NIH3T3 tox,3T3 cytotox 2
CC1C=NC(S(=O)(=O)N2CC[C@@H]3[C@@H](CO)N(C)c4ccc(-c5ccc(F)cc5)cc4[C@@H]32)=N1 (some centres not stated),.,-0.2,63.9,.,.,.,.
OC[C@@H]1[C@@H](c2ccc(/C=C/c3ccccc3)cc2)[C@@H]2CN(Cc3cncnc3)CCCCN12,.,0.2,54.8,.,.,.,.
C[C@H]1CN([C@@H](C)CO)C(=O)c2cc(NC(=O)Cc3cn(C)c4ccccc34)ccc2O[C@@H]1CN(C)Cc1ccncc1,-1.0,-0.6,?,33.5,-25.2,6.1,29.8*
CC(C)NC(=O)N[C@H]1CC[C@H](CCNS(=O)(=O)c2ccc(F)cc2)O[C@H]1CO,0.1,1.9,.,.,.,.,.
O=C(O)C[C@@H]1C[C@H]2c3cc(NC(=O)Nc4ccccc4F)ccc3O[C@H]2[C@H](CO)O1,-1.8,2.6,.,.,.,.,.
COc1cccc(CNC(=O)c2cc3c(c(-c4cccc(-c5ccncc5)c4)n2)[C@H](CCO)N([S@@](=O)C(C)(C)C)C3)c1,-0.6,-1.9,99.7*,110.0*,92.7,-12.2,52.1*
COc1cccc(NC(=O)N(C)C[C@H]2Oc3cc(-c4ccccc4OC)ccc3S(=O)(=O)N([C@H](C)CO)C[C@H]2C)c1,.,-4.0,.,.,.,.,.
